Here are results for two compounds from ChEMBL document CHEMBL3580617, “Discovery of Benzimidazole CYP11B2 Inhibitors with in Vivo Activity in Rhesus Monkeys” (ACS Med Chem Lett, 2015).

Each structure is given as a SMILES string. Bounds are passed on as bounds.

Broadly, the IC50 is the concentration that inhibits the measured activity by half. For orientation: fraction unbound means free concentration divided by total concentration. What is called bioavailability is dose-corrected exposure relative to a reference, in per cent.

The target of data set [1] is T1, Aromatase (Homo sapiens, UniProt P11511).
T1 sequence (P11511 whole entry): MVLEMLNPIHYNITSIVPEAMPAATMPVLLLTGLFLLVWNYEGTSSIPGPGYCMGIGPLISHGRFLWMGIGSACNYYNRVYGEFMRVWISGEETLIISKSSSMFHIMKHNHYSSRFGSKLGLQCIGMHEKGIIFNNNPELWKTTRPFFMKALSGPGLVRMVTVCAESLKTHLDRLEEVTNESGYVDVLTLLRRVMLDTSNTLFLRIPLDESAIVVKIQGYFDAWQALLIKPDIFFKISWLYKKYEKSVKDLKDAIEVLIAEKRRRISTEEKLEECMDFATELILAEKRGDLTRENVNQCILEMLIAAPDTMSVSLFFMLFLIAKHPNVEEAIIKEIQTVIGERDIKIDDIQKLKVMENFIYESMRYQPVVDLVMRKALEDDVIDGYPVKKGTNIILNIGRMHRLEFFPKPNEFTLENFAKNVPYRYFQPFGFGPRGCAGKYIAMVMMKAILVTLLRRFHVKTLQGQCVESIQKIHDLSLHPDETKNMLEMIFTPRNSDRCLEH
Description: Inhibition of CYP19 (unknown origin) using MFC substrate incubated for 30 mins.

Data set [2] can be described thus: Fraction unbound in rhesus monkey plasma at […] incubated for 4 hrs by equilibrium dialysis and LC/MS method. In kind it is ADME, cell-free, Macaca mulatta.
Data set [3] can be described thus: Oral bioavailability in Sprague-Dawley rat at 2 mg/kg by LC-MS/MS method. The conditions noted are these: in vivo. In kind it is ADME, organism-based. The procedure, abridged: (§1)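 In the rat pharmacokinetic study, AUC was normalized for dose (μM·h·kg/mg), plasma clearance was expressed in mL/min/kg, and oral bioavailability was calculated.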
Data set [4] in a line: Oral bioavailability in rhesus monkey at 1 mg/kg by LC-MS/MS method. The class given is ADME, organism-based, Macaca mulatta. The conditions noted are these: in vivo.
Data set [5] relates to Rattus norvegicus. The data set is described as follows: Dose normalized AUC in Sprague-Dawley rat at 2 mg/kg, po or 1 mg/kg, iv by LC-MS/MS method. In kind it is ADME, organism-based. As to conditions: in vivo; call rule not given here. The procedure, abridged: as §1
Data set [6] addresses Cytochrome P450 2D6 (Homo sapiens, UniProt P10635). The data set is described as follows: Inhibition of CYP2D6 (unknown origin). In kind it is ADME.
Data set [7] addresses T2, Cytochrome P450 11B2, mitochondrial (Rattus norvegicus, UniProt P30099).
T2 sequence (P30099 whole entry): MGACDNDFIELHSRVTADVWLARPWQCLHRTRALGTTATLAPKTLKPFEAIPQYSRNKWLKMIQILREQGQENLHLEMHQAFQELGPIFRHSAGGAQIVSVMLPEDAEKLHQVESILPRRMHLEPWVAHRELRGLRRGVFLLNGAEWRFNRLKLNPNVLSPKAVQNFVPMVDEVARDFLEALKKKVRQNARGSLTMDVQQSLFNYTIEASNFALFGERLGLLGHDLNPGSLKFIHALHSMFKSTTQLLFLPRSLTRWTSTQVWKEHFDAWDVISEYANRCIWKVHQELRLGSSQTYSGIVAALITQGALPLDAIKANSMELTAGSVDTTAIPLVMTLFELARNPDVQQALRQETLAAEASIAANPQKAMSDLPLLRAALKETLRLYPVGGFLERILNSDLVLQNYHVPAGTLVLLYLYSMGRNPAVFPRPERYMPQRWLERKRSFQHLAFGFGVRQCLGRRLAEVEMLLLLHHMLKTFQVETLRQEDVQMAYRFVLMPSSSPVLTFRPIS
Description: Inhibition of rat CYP11B2 expressed in V79 cells incubated for 1 hr before 11-deoxycorticosterone substrate addition by HTRF-based assay. The class given is cell-based. As to conditions: v79, 1 h. For orientation: TR-FRET usually uses a lanthanide donor and a delayed reading to cut background.

The test system of data set [8] is Rhesus monkey. Description: Dose normalized AUC in rhesus monkey at 1 mg/kg, po or 0.5 mg/kg, iv by LC-MS/MS method. In kind it is ADME, organism-based, Macaca mulatta. The conditions noted are these: in vivo.
Data set [9] addresses Cytochrome P450 3A4 (Homo sapiens, UniProt P08684). The data set is described as follows: Inhibition of CYP3A4 (unknown origin). In kind it is ADME.
Data set [10] in a line: Plasma clearance in Sprague-Dawley rat at 2 mg/kg, po or 1 mg/kg, iv by LC-MS/MS method. In kind it is ADME, organism-based. The procedure, abridged: as §1
Data set [11] in a line: Plasma clearance in rhesus monkey at 1 mg/kg, po or 0.5 mg/kg, iv by LC-MS/MS method. The class given is ADME, organism-based, Macaca mulatta.
The nature of data set [12]: Fraction unbound in rat plasma at […] incubated for 4 hrs by equilibrium dialysis and LC/MS method. In kind it is ADME, cell-free. In general terms: Equilibrium dialysis compares concentrations on both sides of a semipermeable membrane.
The target of data set [13] is T3, Steroid 21-hydroxylase (Homo sapiens, UniProt P08686).
T3 sequence (P08686 whole entry): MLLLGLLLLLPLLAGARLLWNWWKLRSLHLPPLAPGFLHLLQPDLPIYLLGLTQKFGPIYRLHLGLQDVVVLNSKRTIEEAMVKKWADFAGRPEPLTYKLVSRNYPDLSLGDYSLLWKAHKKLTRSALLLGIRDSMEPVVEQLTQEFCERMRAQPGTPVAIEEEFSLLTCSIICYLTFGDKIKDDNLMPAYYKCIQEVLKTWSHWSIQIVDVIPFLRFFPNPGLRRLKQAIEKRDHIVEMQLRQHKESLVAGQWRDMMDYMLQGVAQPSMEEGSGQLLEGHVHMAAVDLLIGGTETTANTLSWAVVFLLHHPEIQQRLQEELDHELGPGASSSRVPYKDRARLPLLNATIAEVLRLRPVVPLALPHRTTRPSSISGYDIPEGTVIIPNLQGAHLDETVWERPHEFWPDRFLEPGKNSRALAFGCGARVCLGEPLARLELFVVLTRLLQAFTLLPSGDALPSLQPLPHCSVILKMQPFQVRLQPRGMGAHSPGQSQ
The data set is described as follows: Inhibition of human CYP21 expressed in COS7 cells incubated for 1 hr before […] substrate addition by HTRF-based assay. In kind it is cell-based, COS-7.

Data set [14] in a line: Intrinsic clearance in rhesus monkey liver microsomes at […] incubated for 10 mins before NADPH addition by LC/MS method. The class given is ADME, Macaca mulatta. As to conditions: read-out: CLH. Background: Liver microsomes are vesicles of endoplasmic reticulum, rich in cytochrome P450 enzymes.
Data set [15] in a line: Intrinsic clearance in rat liver microsomes at […] incubated for 10 mins before NADPH addition by LC/MS method. In kind it is ADME. As to conditions: read-out: CLH.
The target of data set [16] is T4, Steroid 17-alpha-hydroxylase/17,20 lyase (Homo sapiens, UniProt P05093).
T4 sequence (P05093 whole entry): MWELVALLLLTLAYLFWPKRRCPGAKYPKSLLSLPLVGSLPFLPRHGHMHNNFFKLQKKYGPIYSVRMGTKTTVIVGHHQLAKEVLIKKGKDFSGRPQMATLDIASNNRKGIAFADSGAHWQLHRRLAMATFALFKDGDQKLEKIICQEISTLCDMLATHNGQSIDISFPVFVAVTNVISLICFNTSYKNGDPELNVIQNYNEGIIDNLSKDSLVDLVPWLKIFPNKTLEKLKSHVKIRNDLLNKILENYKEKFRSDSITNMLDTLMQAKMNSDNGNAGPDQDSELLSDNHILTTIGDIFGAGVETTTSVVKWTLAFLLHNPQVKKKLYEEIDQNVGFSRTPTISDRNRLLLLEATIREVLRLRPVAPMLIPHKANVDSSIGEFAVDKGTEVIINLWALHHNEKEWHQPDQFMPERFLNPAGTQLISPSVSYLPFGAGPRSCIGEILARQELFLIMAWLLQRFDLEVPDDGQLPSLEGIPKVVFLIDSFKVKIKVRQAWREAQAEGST
The data set is described as follows: Inhibition of human CYP17 expressed in COS7 cells incubated for 1 hr before 17-hydroxypregnenolone substrate addition by EIA method. In kind it is cell-based, COS-7.

Cytochrome P450 2D6, sequence (P10635 whole entry): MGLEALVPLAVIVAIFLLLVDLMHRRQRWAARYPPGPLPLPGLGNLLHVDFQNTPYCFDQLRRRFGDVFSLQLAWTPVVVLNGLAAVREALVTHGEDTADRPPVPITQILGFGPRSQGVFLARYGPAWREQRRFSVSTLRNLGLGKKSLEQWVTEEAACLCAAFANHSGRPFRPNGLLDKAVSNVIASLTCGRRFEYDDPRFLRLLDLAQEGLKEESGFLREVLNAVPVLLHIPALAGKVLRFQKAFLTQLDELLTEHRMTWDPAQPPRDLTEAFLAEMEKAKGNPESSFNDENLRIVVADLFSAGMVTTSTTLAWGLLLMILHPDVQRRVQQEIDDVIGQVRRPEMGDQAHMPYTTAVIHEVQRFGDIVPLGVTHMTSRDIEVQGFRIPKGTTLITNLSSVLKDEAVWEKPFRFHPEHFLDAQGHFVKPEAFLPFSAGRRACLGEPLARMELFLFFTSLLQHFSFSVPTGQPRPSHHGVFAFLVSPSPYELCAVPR
Cytochrome P450 3A4, sequence (P08684 whole entry): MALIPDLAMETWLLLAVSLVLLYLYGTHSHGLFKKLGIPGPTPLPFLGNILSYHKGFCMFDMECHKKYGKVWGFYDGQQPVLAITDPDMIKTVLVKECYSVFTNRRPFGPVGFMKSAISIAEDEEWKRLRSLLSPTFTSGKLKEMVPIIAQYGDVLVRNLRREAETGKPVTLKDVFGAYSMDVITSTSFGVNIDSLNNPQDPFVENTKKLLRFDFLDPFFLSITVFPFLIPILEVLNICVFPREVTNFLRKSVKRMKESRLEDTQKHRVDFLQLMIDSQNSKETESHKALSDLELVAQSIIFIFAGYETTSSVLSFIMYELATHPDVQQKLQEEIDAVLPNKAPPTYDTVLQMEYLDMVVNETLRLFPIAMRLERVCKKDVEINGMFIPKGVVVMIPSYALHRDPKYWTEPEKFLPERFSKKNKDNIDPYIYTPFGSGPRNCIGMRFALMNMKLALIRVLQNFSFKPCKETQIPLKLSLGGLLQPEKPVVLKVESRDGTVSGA

As for `CC(C)(O)c1cncc(-c2nc3ccc(F)cc3n2C2CC2)c1` [MSD-CYP11B2], the IC50 in [1] was 1020 nM; in [9], more than 50 µM; in [13], more than 10 µM; in data set [16], more than 10 µM. Further, the values for the fraction unbound at 4 h in data set [2] and in data set [12] were 0.07 and 0.13, respectively. The bioavailability in data set [3] worked out at 76%; in [4] it was 15%. Moreover, the AUC/dose in [5] stood at 4.32 µM·kg·h/mg; in data set [8], 1.53 µM·kg·h/mg. The “inhibition (INH)” value in data set [6] and in data set [7] was “Not Active” in each case. Also, the clearance was 10 mL/min/kg in [10] and 5 mL/min/kg in data set [11]. In addition, the CLint scaled was 22 mL/min/kg in [14] and less than 20 mL/min/kg in data set [15].

As for `Fc1cncc(-c2nc3cc(F)c(F)cc3n2C2CC2)c1`, the IC50 in data set [1] is 4510 nM; in [9] it was more than 50 µM; in data set [13], more than 10 µM; in data set [16] it was more than 10 µM. Further, the fraction unbound at 4 h came to 0.23 in [2] and 0.14 in data set [12]. The results for the bioavailability in [3] and in data set [4] were 86% and 53%, respectively. Moreover, the AUC/dose is 2.1 µM·kg·h/mg in [5] and 3.07 µM·kg·h/mg in data set [8]. Besides, the “inhibition (INH)” value in data set [6] and in data set [7] was “Not Active” each time. Further, the clearance in [10] was determined as 37 mL/min/kg; in [11], 10 mL/min/kg. Moreover, the CLint scaled in [14] and in data set [15] was less than 20 mL/min/kg in each case.
